Measurements as given in the RNAGym collection of RNA variant scans (doi:10.1126/science.aae0568).
Variants at the floor of the assay were thinned out.

B1: tRNA (parent)
chain: GUUCCGUUGGCGUAAUGGUAACGCGUCUCCCUCCUAAGGAGAAGACUGCGGGUUCGAGUCCCGUACGGAACG

Variants of: B1
Assay: yeast fitness relative to wild type (ratio to wild type); higher = fitter; tRNA-Arg(CCU), competitive growth, 37 C, YPD
Outline: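 Gene amplicons from the start population and from each of six end populations were read by 100-nucleotide paired-end sequencing. Those end populations came from pooled Saccharomyces cerevisiae strains carrying tRNA-Arg(CCU) gene variants at the native locus, competed in YPD at 37°C for 24 hours. Fitness relative to wild type was worked out from changes in genotype frequencies. Genotypes needed ≥ 100 starting reads, and estimates < 0.5 were set to 0.5.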

| Variant | yeast fitness |
| --- | --- |
| G25A G58C | 0.901 |
| G25A G58A | 0.872 |
| U26A C29G G58A A70C | 0.631 |
| G25C G51C | 0.654 |
| U26A A65U G67A | 0.62 |
| U26A C30U U54A | ≤ 0.5 |
| U26A A40C G41A G58A | 0.655 |
| U26A C49U A65C | 0.742 |
| U26A C49U A65G | ≤ 0.5 |
| G25C C46A G58A | ≤ 0.5 |
| U26A C62U G67A | 0.648 |
| G25C C30G A36U C46U A65G | ≤ 0.5 |
| U26A A42C C49U C60G C66A | 0.733 |
| U26A C61A | 0.656 |
| U26A C61U | 0.817 |
| G25C G56A | 0.962 |
| G25C C49U G67U G68C A69U | ≤ 0.5 |
| G25C A40G A57C A69U A70C | ≤ 0.5 |
| U26A G67C | 0.829 |
| U26A G67U | 0.632 |
| U26A C31G C62U | 0.647 |
| G25A G67C | 0.992 |
| G25C A40C C55U | 0.708 |
| G25C A40U G48C | ≤ 0.5 |

| Variant | yeast fitness |
| --- | --- |
| G25C A42G A45C U47C C62U | ≤ 0.5 |
| U26A A42C U59G | ≤ 0.5 |
| G25C U32A A40C | ≤ 0.5 |
| U26A C27G | 0.57 |
| G25C C27A G51A | 0.549 |
| G25A U35A G52A U59C C66A G67A | ≤ 0.5 |
| G25C C29U C33A C49G | 0.714 |
| G25C A43C | 1.03 |
| G25C U32A C60A | ≤ 0.5 |
| G25C C46G U53G C66A | 0.81 |
| G25C C31U G68U | 0.587 |
| U26A C49A | 0.637 |
| G25C C31U U32A C55A A69U | ≤ 0.5 |
| G25C G63A A65C | 0.6 |
| G25C U26G A40U C46G A70U | ≤ 0.5 |
| G25C C33A A45C C46A | 0.518 |
| G25C A36G | 0.864 |
| G25C A36U | 0.724 |
| G25C A36C | 0.718 |
| G25C G58C G67C | 0.706 |
| G25C C27U | 0.773 |
| U26A C49U C60U A69G | ≤ 0.5 |
| U26A G44C G68C | 0.563 |
| G25U G44C | 0.647 |

| Variant | yeast fitness |
| --- | --- |
| G25C A36G G48A C60A | ≤ 0.5 |
| G25A U64A | 0.901 |
| G25A U64C | 0.902 |
| G25C C31A A37C U47C C61U | 0.702 |
| G25C C46G | 0.938 |
| G25C C46U | 1.06 |
| G25C A42G | 0.911 |
| G25A U26C A36G | 1.07 |
| G25A U32C G41A G56A | 0.553 |
| G25C C27A C31G | ≤ 0.5 |
| G25C C49U G51A C60A A70G | ≤ 0.5 |
| G25A U35C A43G C55U | ≤ 0.5 |
| G25C C34A C46U | 0.555 |
| G25C U28A C33A | 0.539 |
| G25C A42U C46U | 0.502 |
| U26A A43C A45U C55U A65C | ≤ 0.5 |
| U26A A69C | 1.06 |
| U26A A69U | 1.03 |
| U26A C34U G50A A69U | ≤ 0.5 |
| G25C U32C G41A | ≤ 0.5 |
| U26A C62U | 0.934 |
| U26A C62G | 0.69 |
| G25C U26G C46G | 0.576 |
| G25C C33A A57U | 0.718 |

| Variant | yeast fitness |
| --- | --- |
| G25C G67C | 0.797 |
| G25C U26C | 0.904 |
| U26A C55G | 0.571 |
| G25C C34U C66U | ≤ 0.5 |
| G25C G38C G48C C49G | ≤ 0.5 |
| G25A U59C | 0.775 |
| G25C C34U G41A C49G | 0.54 |
| G25C G58C G68A | 0.639 |
| U26A A43U A69U | 0.695 |
| G25C C30U | 0.669 |
| G25C C30G | 0.582 |
| U26A A70C | 0.928 |
| U26A A57U | 0.802 |
| U26A A57G | 0.973 |
| G25U C29A G56C | ≤ 0.5 |
| G25A U26A C31U G38A A42G A43U | 0.52 |
| U26A A40U G58A A70C | ≤ 0.5 |
| G25C C31U | 0.87 |
| U26A C30U | 0.787 |
| G25C C27G G58A | ≤ 0.5 |
| G25C C31G A42G U54G | ≤ 0.5 |
| U26A G44C G67U | 0.593 |
| G25A U28A A36U A37U A42U | ≤ 0.5 |
| G25C G39C U54G A65U | 0.514 |

| Variant | yeast fitness |
| --- | --- |
| U26A G48A C49G | 0.552 |
| G25C C34A C66U | 0.54 |
| G25C G39C | 0.685 |
| G25C U32C A37G A69G A70G | ≤ 0.5 |
| G25A U35A A36U C61U | ≤ 0.5 |
| U26A C31G A36C G41A C55G | ≤ 0.5 |
| G25A U47C U64C A70C | 1.06 |
| G25U A36U G56C U64C A65C | ≤ 0.5 |
| U26A | 0.996 |
| G25C C29G C60G | ≤ 0.5 |
| G25C C61U C66U | 0.652 |
| U26A G39C G48A C60G | ≤ 0.5 |
| U26A G38C U47G | ≤ 0.5 |
| G25C U26G G51C | ≤ 0.5 |
| G25C C30U U54C | ≤ 0.5 |
| G25C C46U G50A | 0.889 |
| U26A A40G C62U | 0.567 |
| G25C G52A U54G | ≤ 0.5 |
| G25C U53C G58A | 0.605 |
| U26A C30A A36U G52A G58A | ≤ 0.5 |
| G25C G41C G68C | 0.565 |
| U26A C31U | 0.999 |
| U26A C31A | 0.803 |
| G25A G68C | 0.938 |

| Variant | yeast fitness |
| --- | --- |
| G25A U32A C49U U53A | ≤ 0.5 |
| G25C | 1 |
| G25U | 0.937 |
| G25U C30U A40U | ≤ 0.5 |
| U26A C46U | 0.874 |
| G25C A40U A42C C61A C66U | ≤ 0.5 |
| G25C C29G G41A C49U G63A A65G C66U | ≤ 0.5 |
| G25C C33A A43U A57U A69U | ≤ 0.5 |
| G25C U26G C46G C60G | ≤ 0.5 |
| G25C U35A A37U G67A A70G | ≤ 0.5 |
| G25C C31G C34G C61U | ≤ 0.5 |
| U26A C30A C62U | 0.585 |
| G25A U26C C29G A45G | ≤ 0.5 |
| U26A C34U U47G U64A | ≤ 0.5 |
| G25C C55U A57U | 0.551 |
| G25C C29G G41A C49U A65G C66U | 0.583 |
| U26A C30A C34A G48C G68U | ≤ 0.5 |
| U26A C34G A57U C62U | 0.582 |
| G25C G58C | 1 |
| G25C C31A G48A C61A A65G | 0.558 |
| U26A C30G G38C A42U G58C | 0.759 |
| G25C C33G G50C U54C | ≤ 0.5 |
| G25C G39A G63C A70U | ≤ 0.5 |
| G25A U26A C55G G68C A69G | ≤ 0.5 |

| Variant | yeast fitness |
| --- | --- |
| G25C C34U A36C G41A C49G | ≤ 0.5 |
| G25C A40U A42C G52A | ≤ 0.5 |
| G25C C31G G51C | ≤ 0.5 |
| G25C C62G C66G G67U | ≤ 0.5 |
| U26A A40U A69U | 0.699 |
| G25A U28A A65U | 0.697 |
| G25C U59G | 0.678 |
| G25C U59C | 0.932 |
| U26A C30U A37U | ≤ 0.5 |
| G25U A36U C49U | ≤ 0.5 |
| U26A A43U G68A | ≤ 0.5 |
| U26A C27G C62A | ≤ 0.5 |
| G25U C34G C55G U59C C60U G67U | ≤ 0.5 |
| G25C U47C G63A A65C | ≤ 0.5 |
| G25C C31U U32A C49U | ≤ 0.5 |
| G25C A45G | 0.869 |
| G25C A45C | 1.06 |
| U26A C49U G52C | ≤ 0.5 |
| G25C C34G G39U U47G | ≤ 0.5 |
| G25C A40U A42C G52A U64C C66U | ≤ 0.5 |
| G25C C31U U53C | 0.633 |
| G25U A36U G56C A65C | 0.521 |
| G25C U26G A36G C46G A70U | ≤ 0.5 |
